Assay results as given in ChEMBL document CHEMBL2346555, “Efficacious cyclic N-acyl O-amino phenol duocarmycin prodrugs” (J Med Chem, 2013).

Key:
[1] = Stability of the compound in THF at 254 nM under non basic condition in presence of BnSH; assay type: physicochemical; details: 0.254 µM
[2] = Stability of the compound in THF at 254 nM under non basic condition in presence of BnNH2; assay type: physicochemical; details: 0.254 µM
[3] = Drug degradation in MeOH at 254 nM after 72 hrs by LC-MS analysis in presence of NaHCO3 and BnNH2; assay type: physicochemical; details: MeOH with NaHCO3 and BnNH2; read-out: Drug degradation
[4] = Drug degradation in MeOH at 254 nM after 72 hrs by LC-MS analysis in presence of NaHCO3 and BnSH; assay type: physicochemical; details: MeOH with NaHCO3 and BnSH; read-out: Drug degradation
[5] = Drug degradation in THF at 254 nM after 72 hrs by LC-MS analysis in presence of NaHCO3 and BnNH2; assay type: physicochemical; details: THF with NaHCO3 and BnNH2; read-out: Drug degradation
[6] = Drug degradation in MeOH at 254 nM after 48 hrs by LC-MS analysis in presence of NaHCO3 and BnNH2; assay type: physicochemical; details: MeOH with NaHCO3 and BnNH2; read-out: Drug degradation
[7] = Drug degradation in THF at 254 nM after 72 hrs by LC-MS analysis in presence of NaHCO3 and BnSH; assay type: physicochemical; details: THF with NaHCO3 and BnSH; read-out: Drug degradation
[8] = Drug degradation in MeOH at 254 nM after 48 hrs by LC-MS analysis in presence of NaHCO3 and BnSH; assay type: physicochemical; details: MeOH with NaHCO3 and BnSH; read-out: Drug degradation
[9] = Drug degradation in THF at 254 nM after 48 hrs by LC-MS analysis in presence of NaHCO3 and BnNH2; assay type: physicochemical; details: THF with NaHCO3 and BnNH2; read-out: Drug degradation
[10] = Drug degradation in MeOH at 254 nM after 24 hrs by LC-MS analysis in presence of NaHCO3 and BnNH2; assay type: physicochemical; details: MeOH with NaHCO3 and BnNH2; read-out: Drug degradation
[11] = Drug degradation in THF at 254 nM after 48 hrs by LC-MS analysis in presence of NaHCO3 and BnSH; assay type: physicochemical; details: THF with NaHCO3 and BnSH; read-out: Drug degradation
[12] = Drug degradation in THF at 254 nM after 24 hrs by LC-MS analysis in presence of NaHCO3 and BnSH; assay type: physicochemical; details: THF with NaHCO3 and BnSH; read-out: Drug degradation
[13] = Drug degradation in MeOH at 254 nM after 24 hrs by LC-MS analysis in presence of NaHCO3 and BnSH; assay type: physicochemical; details: MeOH with NaHCO3 and BnSH; read-out: Drug degradation
[14] = Drug degradation in THF at 254 nM after 24 hrs by LC-MS analysis in presence of NaHCO3 and BnNH2; assay type: physicochemical; details: THF with NaHCO3 and BnNH2; read-out: Drug degradation
[15] = Stability of the compound in MeOH at 254 nM after 2 hrs by LC-MS analysis in presence of NaHCO3 and BnNH2; assay type: physicochemical; details: 0.254 µM
[16] = Drug degradation in MeOH at 254 nM after 2 hrs by LC-MS analysis in presence of NaHCO3 and BnSH; assay type: physicochemical; details: MeOH with NaHCO3 and BnSH; read-out: Drug degradation
[17] = Drug degradation in THF at 254 nM after 2 hrs by LC-MS analysis in presence of NaHCO3 and BnNH2; assay type: physicochemical; details: THF with NaHCO3 and BnNH2; read-out: Drug degradation
[18] = Drug degradation in THF at 254 nM after 2 hrs by LC-MS analysis in presence of NaHCO3 and BnSH; assay type: physicochemical; details: THF with NaHCO3 and BnSH; read-out: Drug degradation
[19] = Half life of the compound in MeOH at 23 degC in presence of NaHCO3; assay type: physicochemical; details: MeOH with NaHCO3
[20] = Half life of the compound in HCl/EtOAc at 23 degC; assay type: physicochemical
L1210 = assay: Cytotoxicity against mouse L1210 cells assessed as growth inhibition after 72 hrs by phosphatase assay; assay type: functional, cell-based; details: Mus musculus, L1210, 72 h
Method in brief: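 L1210 mouse leukemia cells were seeded at 30,000 cells/mL in DMEM with 10% FBS and grown 24 h at 37 °C, 5% CO2. DMSO dilutions were then added at six concentrations between 0–100 or 0–1000 nM, in duplicate, for 72 h. Read-out: phosphatase substrate in 0.1 M NaOAc pH 5.5 with 0.1% Triton X-100, 5 min at 37 °C, stopped with NaOH, A405. IC50 is the average of ≥4 determinations.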

[21] = Stability of the compound in MeOH at 23 degC after 5 days in presence of NaHCO3; assay type: physicochemical; details: 120 h
[22] = Stability of the compound in DMF/H2O at 23 degC after 5 days in presence of NaHCO3; assay type: physicochemical; details: 120 h
[23] = Stability of the compound in THF at 23 degC after 5 days in presence of NaHCO3; assay type: physicochemical; details: 120 h

CC(C)(C)OC(=O)N1C[C@@H](CCl)c2c1cc1c3c(cccc23)C(=O)NO1
Stability [1]: Stable
Stability [2]: Stable
degraded at 72 h, 0.254 µM [3]: 16%
degraded at 72 h, 0.254 µM [4]: 83%
degraded at 72 h, 0.254 µM [5]: 3%
degraded at 48 h, 0.254 µM [6]: 15%
degraded at 72 h, 0.254 µM [7]: 46%
degraded at 48 h, 0.254 µM [8]: 75%
degraded at 48 h, 0.254 µM [9]: 4%
degraded at 24 h, 0.254 µM [10]: 9%
degraded at 48 h, 0.254 µM [11]: 39%
degraded at 24 h, 0.254 µM [12]: 33%
degraded at 24 h, 0.254 µM [13]: 58%
degraded at 24 h, 0.254 µM [14]: 3%
Stability [15]: Stable
degraded at 2 h, 0.254 µM [16]: 33%
degraded at 2 h [17]: 2%
degraded at 2 h, 0.254 µM [18]: 28%
half-life [19]: 70 h
half-life [20]: 2 h
IC50 (L1210): 650 nM

CN1Oc2cc3c(c4cccc(c24)C1=O)[C@H](CCl)CN3C(=O)OC(C)(C)C
Stability [21]: Stable
Stability [22]: Stable
Stability [23]: Stable
half-life [20]: 24 h
IC50 (L1210): 850 nM
